According to publication PMC7048620 (Nature microbiology, 2020):
Read-outs that look alike come from different tables or passages of the source. Blank lines part the entries; values can stand above or below the molecule they belong to.

What was measured:
FtsZ-FtsA co-filaments [1] = target: T1, FtsZ-FtsA co-filaments (Escherichia coli, UniProt P0A9A6+P0ABH0); test: FRAP on supported lipid membranes; details: mean±SD
T1 sequence (P0ABH0 1-420): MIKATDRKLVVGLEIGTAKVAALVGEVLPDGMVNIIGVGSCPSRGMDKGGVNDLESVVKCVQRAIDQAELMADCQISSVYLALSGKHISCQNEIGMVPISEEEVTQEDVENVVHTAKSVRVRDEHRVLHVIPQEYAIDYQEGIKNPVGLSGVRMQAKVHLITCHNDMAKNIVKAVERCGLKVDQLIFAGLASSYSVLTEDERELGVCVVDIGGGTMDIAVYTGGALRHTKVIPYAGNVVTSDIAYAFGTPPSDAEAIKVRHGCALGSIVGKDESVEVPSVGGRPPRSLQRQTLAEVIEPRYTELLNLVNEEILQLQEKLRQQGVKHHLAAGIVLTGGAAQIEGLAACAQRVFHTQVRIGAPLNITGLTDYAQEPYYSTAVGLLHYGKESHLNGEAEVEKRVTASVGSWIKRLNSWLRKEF
T1 sequence (P0A9A6 1-383 partner): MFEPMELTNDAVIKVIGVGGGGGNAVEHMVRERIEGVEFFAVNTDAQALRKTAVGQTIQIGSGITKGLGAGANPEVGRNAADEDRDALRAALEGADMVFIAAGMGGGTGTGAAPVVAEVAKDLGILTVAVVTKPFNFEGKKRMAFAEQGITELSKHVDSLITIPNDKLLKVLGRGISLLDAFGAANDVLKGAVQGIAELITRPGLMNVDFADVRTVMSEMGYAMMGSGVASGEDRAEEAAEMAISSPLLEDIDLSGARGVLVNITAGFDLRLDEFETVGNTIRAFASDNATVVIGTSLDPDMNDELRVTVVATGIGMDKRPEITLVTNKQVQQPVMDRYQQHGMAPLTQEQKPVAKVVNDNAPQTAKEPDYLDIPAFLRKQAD
Procedure, shortened: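 Treadmilling patterns were formed on supported lipid membranes with 0.2 mol-% tris-Ni-NTA or 1 mol-% mono-Ni-NTA, using FtsA (0.45-0.6 μM) and FtsZ (1.5-1.8 μM) in 50 mM Tris-HCl pH 7.4, 150 mM KCl, 5 mM MgCl2 with 4 mM ATP/4 mM GTP. His-tagged FtsN cytoplasmic peptide went onto tris-Ni-NTA membranes. A ~15 μm x 15 μm area was bleached and imaged at 2 s/frame; a mono-exponential fit gave the half-time.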

[2] = Sedimentation velocity analytical ultracentrifugation; assay type: physicochemical, Escherichia coli
Procedure, shortened: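 Full-length FtsN was loaded at 9-20 μM and read by Rayleigh interference and 280 nm absorbance. Alexa488-FtsA was loaded at 4 μM and read at 495 nm. c(s) distributions came from least-squares boundary modelling.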

FtsZ-FtsA co-filaments [3] = target: T1, FtsZ-FtsA co-filaments; test: Single molecule diffusion and confinement time analysis on supported bilayers; details: Cy5-labelled single molecules in presence of Alexa488-FtsZ pattern, Gaussian fit
Procedure, shortened: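 FtsA (0.45-0.6 μM) and FtsZ (1.5-1.8 μM) with 4 mM ATP/GTP formed steady-state patterns on supported membranes. Unlabelled His-tagged FtsN cytoplasmic peptide (1 μM) was added from solution with 10-20 pM Cy5-labelled peptide (wild-type or variant). TIRF tracking ran at 10 Hz. Diffusion-coefficient density distributions were fitted with a Gaussian (FtsZ, FtsA) or a double Gaussian (FtsN).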

[4] = target: FtsZ-FtsA co-filaments on supported lipid membranes (E. coli) (UniProt P0A9A6); test: single-molecule tracking by TIRF microscopy on supported lipid bilayers
[5] = target: FtsZ-FtsA co-filaments on supported lipid membranes (E. coli) (UniProt P0A9A6); test: TIRF microscopy of purified proteins on supported lipid bilayers
FtsA [6] = target: T2, FtsA (E. coli, UniProt P0ABH0 1-420); test: MST
T2 sequence: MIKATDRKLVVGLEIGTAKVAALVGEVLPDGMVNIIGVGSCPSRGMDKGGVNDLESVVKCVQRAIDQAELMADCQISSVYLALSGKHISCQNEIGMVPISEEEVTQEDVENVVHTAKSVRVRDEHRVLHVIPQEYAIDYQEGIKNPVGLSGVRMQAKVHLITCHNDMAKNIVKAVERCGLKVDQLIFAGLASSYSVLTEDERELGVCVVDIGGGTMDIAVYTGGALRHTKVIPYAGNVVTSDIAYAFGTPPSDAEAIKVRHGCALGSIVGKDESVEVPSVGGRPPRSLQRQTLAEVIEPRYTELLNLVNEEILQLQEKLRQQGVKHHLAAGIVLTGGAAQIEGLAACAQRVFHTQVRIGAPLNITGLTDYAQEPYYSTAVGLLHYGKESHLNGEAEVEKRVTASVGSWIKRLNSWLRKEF

FtsA [7] = target: T3, FtsA (Escherichia coli, UniProt P0ABH0); assay type: binding; details: MST
T3 sequence (P0ABH0 1-420): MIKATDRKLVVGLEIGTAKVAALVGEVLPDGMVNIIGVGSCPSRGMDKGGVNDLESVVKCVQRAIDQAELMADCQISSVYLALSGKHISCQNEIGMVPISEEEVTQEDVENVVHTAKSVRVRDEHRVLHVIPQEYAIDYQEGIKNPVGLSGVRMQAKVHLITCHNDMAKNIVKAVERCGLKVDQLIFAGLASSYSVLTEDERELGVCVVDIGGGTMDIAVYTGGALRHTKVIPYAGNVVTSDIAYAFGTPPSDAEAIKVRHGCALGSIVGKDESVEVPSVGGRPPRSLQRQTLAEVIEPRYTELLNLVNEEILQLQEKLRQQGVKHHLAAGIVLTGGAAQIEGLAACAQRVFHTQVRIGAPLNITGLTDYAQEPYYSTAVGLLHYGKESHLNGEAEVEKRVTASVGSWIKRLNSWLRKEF

FtsA [8] = target: T2, FtsA; test: MST; remark: listed apart in the source
FtsA [9] = target: T2, FtsA; test: TIRF microscopy of purified proteins on supported lipid bilayers
[10] = target: the molecule itself; test: single-molecule tracking by TIRF microscopy on supported lipid bilayers

confinement time [4]: 0.41 s
frequency of confinement events relative to FtsN (cyto-DDEE)His [4]: 3 fold
colocalization efficiency with FtsZ (Pearson correlation coefficient) [5]: 0.62
Molecule: FtsN_(cyto)His, cytoplasmic peptide of FtsN

Kd (FtsA [6]): 250 ± 51 nM
interaction with FtsA at high salt (FtsA [7]; 300 mM KCl): significantly weaker
interaction with FtsA in solution (FtsA [7]; Alexa647-FtsA titrated with peptide or protein, n=3): Binding was observed
Kd (FtsA [8]): 734 ± 23 nM
B1: Full-length FtsN (His6) (natural protein)
chain: MAQRDYVRRSQPAPSRRKKSTSRKKQRNLPAVSPAMVAIAAAVLVTFIGGLYFITHHKKEESETLQSQKVTGNGLPPKPEERWRYIKELESRQPGVRAPTEPSAGGEVKTPEQLTPEQRQLLEQMQADMRQQPTQLVEVPWNEQTPEQRQQTLQRQRQAQQLAEQQRLAQQSRTTEQSWQQQTRTSQAAPVQAQPRQSKPASSQQPYQDLLQTPAHTTAQSKPQQAAPVARAADAPKPTAEKKDERRWMVQCGSFRGAEQAETVRAQLAFEGFDSKITTNNGWNRVVIGPVKGKENADSTLNRLKMAGHTNCIRLAAGG
sedimentation coefficient, second main peak ([2]; 16 μM in 3.72 mM DDM, Raleigh interference, n=3, compatible with dimers): 5.2 ± 0.1 S
sedimentation coefficient, first main peak ([2]; 16 μM in 3.72 mM DDM, Raleigh interference, n=3, compatible with monomers): 4.1 ± 0.1 S

Second part, the molecule before the results:

Molecule: CCCCCCCC/C=C\CCCCCCCC(=O)OC[C@H](COP(=O)(O)OCCNS(=O)(=O)c1ccc(-c2c3ccc(=[N+](CC)CC)cc-3oc3cc(N(CC)CC)ccc23)c(S(=O)(=O)[O-])c1)OC(=O)CCCCCCC/C=C\CCCCCCCC [rhodamine-PE, 1,2-dioleoyl-sn-glycero-3-phosphoethanolamine-N-(lissaminerhodamine B sulfonyl)]
half-time of fluorescence recovery Ƭ0.5, + FtsA/Z (FtsZ-FtsA co-filaments [1]; after FtsA and FtsZ added): 17.7 ± 0.2 s
half-time of fluorescence recovery Ƭ0.5, alone (FtsZ-FtsA co-filaments [1]; without FtsA and FtsZ): 12.8 ± 3.4 s

Molecule: FtsA: E. coli FtsA (UP P0ABH0), membrane anchor of FtsZ, purified
sedimentation coefficient, main peak ([2]; AlexaFluor488-FtsA in the absence of FtsN, n=2): ~ 2 S
diffusion coefficient (Dcoef) of single trajectories (FtsZ-FtsA co-filaments [3]): 0.0016 ± 0.0003 μm^2/s

Molecule: FtsZ: E. coli tubulin-related GTPase FtsZ (UP P0A9A6), purified, fluorescently labelled
diffusion coefficient (Dcoef) of single trajectories (FtsZ-FtsA co-filaments [3]): below 1x10^-4 μm^2/s

B2: FtsZ (natural protein)
chain: MFEPMELTNDAVIKVIGVGGGGGNAVEHMVRERIEGVEFFAVNTDAQALRKTAVGQTIQIGSGITKGLGAGANPEVGRNAADEDRDALRAALEGADMVFIAAGMGGGTGTGAAPVVAEVAKDLGILTVAVVTKPFNFEGKKRMAFAEQGITELSKHVDSLITIPNDKLLKVLGRGISLLDAFGAANDVLKGAVQGIAELITRPGLMNVDFADVRTVMSEMGYAMMGSGVASGEDRAEEAAEMAISSPLLEDIDLSGARGVLVNITAGFDLRLDEFETVGNTIRAFASDNATVVIGTSLDPDMNDELRVTVVATGIGMDKRPEITLVTNKQVQQPVMDRYQQHGMAPLTQEQKPVAKVVNDNAPQTAKEPDYLDIPAFLRKQAD
binding result (FtsA [9]): binds
binding result [10]: binds
